Here are results for 7 compounds from ChEMBL document CHEMBL3612019, “Revisiting 1,3,4-Oxadiazol-2-ones: Utilization in the Development of ABHD6 Inhibitors” (Bioorg Med Chem, 2015).

For assay [1], the target named is T1, Fatty-acid amide hydrolase 1 (Homo sapiens) (UniProt O00519).
T1 sequence (whole entry): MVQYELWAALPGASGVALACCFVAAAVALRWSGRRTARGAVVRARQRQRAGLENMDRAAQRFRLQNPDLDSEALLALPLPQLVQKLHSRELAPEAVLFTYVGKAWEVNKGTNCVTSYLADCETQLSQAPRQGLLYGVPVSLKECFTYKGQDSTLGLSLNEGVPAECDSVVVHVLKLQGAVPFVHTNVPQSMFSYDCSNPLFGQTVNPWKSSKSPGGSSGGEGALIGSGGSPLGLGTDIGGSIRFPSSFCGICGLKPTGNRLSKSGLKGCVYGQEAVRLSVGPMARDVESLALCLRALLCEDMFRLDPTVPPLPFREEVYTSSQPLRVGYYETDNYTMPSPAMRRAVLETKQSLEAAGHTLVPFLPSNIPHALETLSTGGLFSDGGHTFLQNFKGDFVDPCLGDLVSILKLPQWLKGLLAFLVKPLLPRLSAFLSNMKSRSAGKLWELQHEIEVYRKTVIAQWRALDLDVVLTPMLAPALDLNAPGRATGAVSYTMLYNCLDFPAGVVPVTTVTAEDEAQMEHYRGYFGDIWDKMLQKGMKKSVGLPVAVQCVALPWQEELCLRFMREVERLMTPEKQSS
The experiment in a line: Inhibition of human FAAH expressed in COS7 cell membranes at 10 uM pre-incubated for 10 mins before [3H]-AEA substrate addition by liquid scintillation counting. As to conditions: COS-7.

The target in assay [2] is T2, Monoglyceride lipase (Homo sapiens) (UniProt Q99685).
T2 sequence (whole entry): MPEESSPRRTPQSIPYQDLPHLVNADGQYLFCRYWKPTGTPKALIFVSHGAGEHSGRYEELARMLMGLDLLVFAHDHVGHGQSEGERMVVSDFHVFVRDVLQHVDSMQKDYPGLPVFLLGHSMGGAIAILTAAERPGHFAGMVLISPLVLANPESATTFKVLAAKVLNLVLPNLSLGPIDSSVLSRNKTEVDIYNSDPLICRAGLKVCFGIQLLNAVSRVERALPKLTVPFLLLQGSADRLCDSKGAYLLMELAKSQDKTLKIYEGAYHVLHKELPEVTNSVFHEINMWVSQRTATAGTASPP
The experiment in a line: Inhibition of human MAGL expressed in HEK293 cells at 10 uM pre-incubated for 10 mins before 2-AG substrate addition by HPLC method. The assay is classed as cell-based. In a few lines:
(§1)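 Lysates of hMAGL-overexpressing HEK293 cells in 50 mM Tris–HCl pH 7.4 with 1 mM EDTA. After a 10 min preincubation with inhibitor or DMSO, 2-AG was added (final 50 µM) and incubated 10 min at 37 °C. The reaction was stopped and samples centrifuged. Arachidonic acid formation and 2-AG depletion were measured by HPLC. Replicates as for the FAAH assay.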

In assay [3] the target is T3, Monoacylglycerol lipase ABHD6 (Homo sapiens, UniProt Q9BV23).
T3 sequence (Q9BV23 whole entry): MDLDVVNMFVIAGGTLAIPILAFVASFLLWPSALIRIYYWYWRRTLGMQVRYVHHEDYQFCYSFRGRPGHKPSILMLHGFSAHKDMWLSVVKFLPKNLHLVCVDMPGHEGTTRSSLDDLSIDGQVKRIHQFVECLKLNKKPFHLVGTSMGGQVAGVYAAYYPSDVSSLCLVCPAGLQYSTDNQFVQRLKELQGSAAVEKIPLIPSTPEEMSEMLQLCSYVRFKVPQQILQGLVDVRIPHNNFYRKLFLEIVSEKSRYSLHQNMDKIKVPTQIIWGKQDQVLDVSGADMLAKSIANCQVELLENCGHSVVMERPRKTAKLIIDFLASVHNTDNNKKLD
The experiment in a line: Inhibition of human ABHD6 expressed in HEK293 cells assessed as reduction in glycerol production from 1-AG hydrolysis pre-incubated for 30 mins before 1-AG substrate addition and measured 90 mins post substrate addition by fluorescence method. The assay is classed as cell-based. Summed up: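 hABHD6-HEK293 lysates pretreated 30 min with DMSO or inhibitor, then given 1-AG (12.5 µM final). Glycerol release was followed kinetically by fluorescence (emission 590 nm). Blanks without lysate were subtracted. IC50 was taken at the 90 min time point by nonlinear fitting of dose–response curves.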

In assay [4] the target is T3, Monoacylglycerol lipase ABHD6. The experiment in a line: Inhibition of human ABHD6 expressed in HEK293 cells at 1 uM pre-incubated for 10 mins before 2-AG substrate addition followed by rapid 40 fold compound dilution measured after 10 mins by HPLC method. The format is cell-based.
The target is the same in assay [5]. The experiment in a line: Inhibition of human ABHD6 expressed in HEK293 cells at 1 uM pre-incubated for 10 mins before 2-AG substrate addition followed by rapid 40 fold compound dilution measured after 30 mins by HPLC method. The assay is classed as cell-based.
For assay [6] the target is unchanged. The experiment in a line: Inhibition of human ABHD6 expressed in HEK293 cells at 1 uM pre-incubated for 10 mins before 2-AG substrate addition followed by rapid 40 fold compound dilution measured after 60 mins by HPLC method. The assay is classed as cell-based.
Assay [7] shares this target. The experiment in a line: Inhibition of human ABHD6 expressed in HEK293 cells at 1 uM pre-incubated for 10 mins before 2-AG substrate addition followed by rapid 40 fold compound dilution measured after 90 mins by HPLC method. The assay is classed as cell-based.
The target in assay [8] is T4, Lysophosphatidylserine lipase ABHD12 (Homo sapiens) (UniProt Q8N2K0).
T4 sequence (whole entry): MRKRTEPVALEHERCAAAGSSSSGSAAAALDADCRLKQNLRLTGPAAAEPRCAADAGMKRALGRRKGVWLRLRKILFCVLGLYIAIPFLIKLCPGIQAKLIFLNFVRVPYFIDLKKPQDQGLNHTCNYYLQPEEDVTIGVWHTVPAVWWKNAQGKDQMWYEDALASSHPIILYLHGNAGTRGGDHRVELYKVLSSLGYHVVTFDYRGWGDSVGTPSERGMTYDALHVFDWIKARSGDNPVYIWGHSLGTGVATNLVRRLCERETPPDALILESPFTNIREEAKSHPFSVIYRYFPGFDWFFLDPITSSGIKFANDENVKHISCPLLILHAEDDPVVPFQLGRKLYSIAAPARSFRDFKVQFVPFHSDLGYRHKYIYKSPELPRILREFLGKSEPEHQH
The experiment in a line: Inhibition of human ABHD12 expressed in HEK293 cells assessed as remaining enzyme activity at 1 uM pre-incubated for 10 mins before 2-AG substrate addition by HPLC method. The format is cell-based.

The target of assay [9] is T5, Monoacylglycerol lipase ABHD6 (Homo sapiens) (UniProt Q9BV23).
T5 sequence (whole entry): T3 sequence (Q9BV23 whole entry)
The experiment in a line: Inhibition of human ABHD6 expressed in HEK293 cells assessed as remaining enzyme activity by measuring reduction in glycerol production from 1-AG hydrolysis at 1 uM pre-incubated for 30 mins before 1-AG substrate addition and measured 90 mins post substrate addition by fluorescence method; values are per cent of control.

Another assay has as its target T6, Monoglyceride lipase (Homo sapiens, UniProt Q99685).
T6 sequence (Q99685 whole entry): T2 sequence (whole entry)
The experiment in a line: Inhibition of human MAGL expressed in HEK293 cells pre-incubated for 10 mins before 2-AG substrate addition by HPLC method. The format is cell-based. In a few lines:
as §1

The target in assay [10] is T7, Fatty-acid amide hydrolase 1 (Homo sapiens, UniProt O00519).
T7 sequence (O00519 whole entry): T1 sequence (whole entry)
The experiment in a line: Inhibition of human FAAH expressed in COS7 cell membranes pre-incubated for 10 mins before [3H]-AEA substrate addition by liquid scintillation counting. More on the design: species or system COS-7. Particulars: cos-7; read-out: IC50.

Assay [11] addresses T5, Monoacylglycerol lipase ABHD6 (Homo sapiens). The experiment in a line: Reversible inhibition of human ABHD6 expressed in HEK293 cells at 1 uM pre-incubated for 10 mins before 2-AG substrate addition followed by rapid 40 fold compound dilution measured after 10 to 90 mins by HPLC method. The assay is classed as cell-based.
In assay [12] the target is Cannabinoid receptor 1 (Rattus norvegicus) (UniProt P20272). As to conditions: Cerebellum, Membrane, 1 uM.

Activity calls are given as the source filed them. The rule behind the calls is not given here.

Chain of Cannabinoid receptor 1 (Rattus norvegicus) (P20272 whole entry): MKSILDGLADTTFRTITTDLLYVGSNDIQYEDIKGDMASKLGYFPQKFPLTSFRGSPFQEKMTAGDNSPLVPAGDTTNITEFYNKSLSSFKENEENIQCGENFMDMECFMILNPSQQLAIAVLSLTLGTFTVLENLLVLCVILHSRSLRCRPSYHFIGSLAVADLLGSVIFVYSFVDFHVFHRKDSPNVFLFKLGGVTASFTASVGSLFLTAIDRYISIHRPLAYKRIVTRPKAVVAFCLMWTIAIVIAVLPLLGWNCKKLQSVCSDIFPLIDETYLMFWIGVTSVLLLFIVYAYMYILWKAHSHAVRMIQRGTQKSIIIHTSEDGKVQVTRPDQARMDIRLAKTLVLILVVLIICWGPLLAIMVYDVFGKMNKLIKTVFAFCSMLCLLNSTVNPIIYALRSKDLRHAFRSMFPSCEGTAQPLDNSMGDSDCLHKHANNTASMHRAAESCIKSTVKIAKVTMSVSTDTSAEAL

What is called inhibition is the change of the read-out against control, counted positive when it falls. As a reminder, the pIC50 is −log10 of the IC50, conventionally taken in molar units. For `CN(C(=O)Oc1nsnc1N1CCOCC1)C1CCCCCCC1`, the inhibition in [1] was determined as 18%. Moreover, the inhibition entry in assay [2] is “inactive”. Also, the negative logarithm of the IC50 (pIC50) in assay [3] (hek293) came to 7.36. The IC50 in assay [4] was 91.2 nM; in [5] it was 87.1 nM; in [6], 87.1 nM; in assay [7] it was 93.3 nM.
Broadly, the residual activity is the signal under treatment as a percentage of the control signal. As for `CCOc1nn(Cc2cccc([N+](=O)[O-])c2)c(=O)o1`, the inhibition result in assay [1] and in assay [8] was “inactive” in each case. In assay [2], this compound had an inhibition of 30%. Besides, the residual activity in [9] amounted to 63%.
Regarding `O=c1oc(Oc2ccccc2)nn1Cc1cccc([N+](=O)[O-])c1`, the inhibition in assay [1] is 38%. Also, the IC50 is 3310 nM on Monoglyceride lipase (read-out: IC50), 3240 nM on Monoglyceride lipase (read-out: pIC50 (converted)) and 130 nM in assay [3]. In addition, in [8], the inhibition entry was “inactive”.
As for `COc1nn(Cc2cccc(C(F)(F)F)c2)c(=O)o1`, the values for the inhibition in [1] and in assay [2] were 12% and 48%, respectively. Further, in assay [3], the IC50 is 870 nM. The inhibition result in assay [8] was “inactive”.
For `O=C(N1CCC(=C2c3ccc(Cl)cc3CCc3cccnc32)CC1)n1cncn1`, the IC50 in assay [10] came to 7240 nM; on Monoglyceride lipase (hek293, read-out: IC50), 46 nM; in assay [3] (hek293) it was 1780 nM.
On to `CCCCCCCCCCC[C@@H](C[C@@H]1OC(=O)[C@H]1CCCCCC)OC(=O)[C@H](CC(C)C)NC=O`, for which the inhibition result in [11] was “Active”.
The compound `Cc1c(C(=O)NN2CCCCC2)nn(-c2ccc(Cl)cc2Cl)c1-c1ccc(I)cc1` gave an inhibition in assay [12] of 38%.
